According to ChEMBL document CHEMBL2417481, “Regioselective synthesis of 6-substituted-2-amino-5-bromo-4(3H)-pyrimidinones and evaluation of their antiviral activity” (Eur J Med Chem, 2013):

Tests used:
Influenza B virus = assay: Antiviral activity against Influenza B virus infected in MDCK cells assessed as reduction in virus-induced cytopathogenicity; format: functional, organism-based
Summary of the method: (§1)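 Confluent cell monolayers (Vero, HeLa, HEL or MDCK, as named in each line) were infected with 100 CCID50 of virus while exposed to a range of compound concentrations. Cytopathicity was scored once it was complete in untreated infected controls.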

Influenza A virus [1] = assay: Antiviral activity against Influenza A virus […] infected in MDCK cells assessed as reduction in virus-induced cytopathogenicity; format: functional, organism-based; summary of the method: as §1
Punta Toro virus = assay: Antiviral activity against Punta Toro virus infected in african green monkey Vero cells assessed as reduction in virus-induced cytopathogenicity; format: functional, organism-based; summary of the method: as §1
Coxsackievirus B4 [2] = assay: Antiviral activity against Coxsackievirus B4 infected in african green monkey Vero cells assessed as reduction in virus-induced cytopathogenicity; format: functional, organism-based; conditions: Enterovirus B; summary of the method: as §1
Sindbis virus = assay: Antiviral activity against Sindbis virus infected in african green monkey Vero cells assessed as reduction in virus-induced cytopathogenicity; format: functional, organism-based; summary of the method: as §1
[3] = test system: Mammalian orthoreovirus 1; assay: Antiviral activity against Reovirus-1 infected in african green monkey Vero cells assessed as reduction in virus-induced cytopathogenicity; format: functional, organism-based; conditions: Mammalian orthoreovirus 1, Vero
Summary of the method: (§2)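 Confluent Vero monolayers in 96-well plates were inoculated with 100 CCID50 of virus together with varying compound concentrations. Cytopathicity was scored once it was complete in untreated virus-infected control cultures.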

Human respirovirus 3 = assay: Antiviral activity against Parainfluenza virus 3 infected in african green monkey Vero cells assessed as reduction in virus-induced cytopathogenicity; format: functional, organism-based; conditions: Human respirovirus 3, Vero; summary of the method: as §2
[4] = test system: Respiratory syncytial virus; assay: Antiviral activity against Respiratory syncytial virus Long infected in human HeLa cells assessed as reduction in virus-induced cytopathogenicity; format: functional, organism-based; summary of the method: as §1
Coxsackievirus B4 [5] = assay: Antiviral activity against Coxsackievirus B4 infected in human HeLa cells assessed as reduction in virus-induced cytopathogenicity; format: functional, organism-based; conditions: Enterovirus B; summary of the method: as §1
Influenza A virus [6] = assay: Antiviral activity against Influenza A virus H1N1 infected in MDCK cells assessed as reduction in virus-induced cytopathogenicity; format: functional, organism-based; summary of the method: as §1
[7] = test system: Vesicular stomatitis virus; assay: Antiviral activity against Vesicular stomatitis virus infected in human HeLa cells assessed as reduction in virus-induced cytopathogenicity; format: functional, organism-based; summary of the method: as §1
Human alphaherpesvirus 1 [8] = assay: Antiviral activity against thymidine kinase negative […] Herpes simplex virus-1 KOS infected in human HEL cells assessed as reduction in virus-induced cytopathogenicity; format: functional, organism-based; conditions: Human alphaherpesvirus 1, KOS; summary of the method: as §1
[9] = test system: Vesicular stomatitis virus; assay: Antiviral activity against Vesicular stomatitis virus infected in human HEL cells assessed as reduction in virus-induced cytopathogenicity; format: functional, organism-based; summary of the method: as §1
Human alphaherpesvirus 2 = assay: Antiviral activity against Herpes simplex virus-2 G infected in human HEL cells assessed as reduction in virus-induced cytopathogenicity; format: functional, organism-based; conditions: Human alphaherpesvirus 2, strain G; summary of the method: as §1
Human alphaherpesvirus 1 [10] = assay: Antiviral activity against Herpes simplex virus-1 KOS infected in human HEL cells assessed as reduction in virus-induced cytopathogenicity; format: functional, organism-based; conditions: Human alphaherpesvirus 1, KOS; summary of the method: as §1
Felid alphaherpesvirus 1 = assay: Antiviral activity against Feline Herpes virus infected in cat CRFK cells assessed as inhibition of virus-induced cytopathic effect by MTS assay; format: functional, organism-based; conditions: Felid alphaherpesvirus 1, CRFK
Feline coronavirus = assay: Antiviral activity against Feline coronavirus infected in cat CRFK cells assessed as inhibition of virus-induced cytopathic effect by MTS assay; format: functional, organism-based; conditions: Alphacoronavirus 1, CRFK
Human alphaherpesvirus 3 [11] = assay: Antiviral activity against thymidine kinase negative Varicella-zoster virus 07-1 infected in human HEL cells assessed as reduction in the virus plaque formation; format: functional, organism-based; conditions: Human alphaherpesvirus 3, 07-1, HEL
Summary of the method: (§3)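 Confluent HEL fibroblast cultures received 20 PFU of VZV together with varying compound concentrations. Plaque formation was read when it reached completion in untreated virus controls.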

Human alphaherpesvirus 3 [12] = assay: Antiviral activity against thymidine kinase positive Varicella-zoster virus OKA infected in human HEL cells assessed as reduction in virus plaque formation; format: functional, cell-based, Human herpesvirus 3 strain Oka vaccine; conditions: Human alphaherpesvirus 3, OKA; summary of the method: as §3
Cytomegalovirus [13] = assay: Antiviral activity against Cytomegalovirus Davis infected in human HEL cells assessed as reduction in virus plaque formation; format: functional, organism-based; conditions: Human betaherpesvirus 5, Davis
Summary of the method: (§4)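 Confluent HEL fibroblasts were inoculated with 100 PFU of CMV at graded compound concentrations. Plaques were counted once formation was complete in untreated infected controls.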

[14] = Cytotoxicity against MDCK cells assessed as morphological changes; format: cell-based, Canis lupus familiaris; conditions: dog
[15] = Cytotoxicity against african green monkey Vero cells assessed as morphological changes; format: cell-based; conditions: chlorocebus sabaeus
[16] = Cytotoxicity against human HeLa cells assessed as morphological changes; format: cell-based
[17] = Cytotoxicity against cat CRFK cells assessed as cell viability by MTS assay; format: cell-based, Felis catus
Cytomegalovirus [18] = assay: Antiviral activity against Cytomegalovirus AD-169 infected in human HEL cells assessed as reduction in virus plaque formation; format: functional, organism-based; conditions: Human betaherpesvirus 5, AD-169, HEL; summary of the method: as §4
[19] = Cytotoxicity against human HEL cells assessed as morphological changes; format: cell-based

SMILES	EC50 (Influenza B virus) [µM]	EC50 (Influenza A virus [1]) [µM]	EC50 (Punta Toro virus) [µM]	EC50 (Coxsackievirus B4 [2]) [µM]	EC50 (Sindbis virus) [µM]	EC50 [3] [µM]	EC50 (Human respirovirus 3) [µM]	EC50 [4] [µM]	EC50 (Coxsackievirus B4 [5]) [µM]	EC50 (Influenza A virus [6]) [µM]	EC50 [7] [µM]	EC50 (Human alphaherpesvirus 1 [8]) [µM]	EC50 [9] [µM]	EC50 (Human alphaherpesvirus 1 [10]) [µM]	EC50 (Cytomegalovirus [13]) [µM]	MCC [14] [µM]	MCC [15] [µM]	MCC [16] [µM]	EC50 (Cytomegalovirus [18]) [µM]	MCC [19] [µM]	further results
Nc1nc(CC(O)c2ccccc2C(F)(F)F)c(Br)c(=O)[nH]1 (configuration not stated)	> 100	> 100	> 100	> 100	> 100	> 100	> 100	> 100	> 100	> 100	> 100	> 100	> 100	> 100	> 100	> 100	> 100	> 100	> 100	> 100	EC50 (Human alphaherpesvirus 2): > 100 µM; EC50 (Felid alphaherpesvirus 1): > 100 µM; EC50 (Feline coronavirus): > 100 µM; EC50 (Human alphaherpesvirus 3 [11]): > 100 µM; EC50 (Human alphaherpesvirus 3 [12]): > 100 µM; MCC [17]: > 100 µM
Nc1nc2c(ncn2COCCO)c(=O)[nH]1 [ACYCLOVIR]													> 250							> 250	
CC(N)C12CC3CC(CC(C3)C1)C2 (configuration not stated) [RIMANTADINE]	> 200															> 200					
Nc1nc2c(ncn2COC(CO)CO)c(=O)[nH]1 [GANCICLOVIR]														> 100	0.38			> 100	3.1	> 100	EC50 (Human alphaherpesvirus 2): 0.9 µM; EC50 (Felid alphaherpesvirus 1): 0.9 µM; EC50 (Feline coronavirus): > 100 µM; MCC [17]: > 100 µM
Nc1nc(CCc2ccccc2)c(Br)c(=O)[nH]1	> 100	> 100	> 100	> 100	> 100	> 100	> 100	> 100	> 100	> 100	> 100	> 100	> 100	> 100	> 100	> 100	> 100	> 100	> 100	> 100	EC50 (Human alphaherpesvirus 2): > 100 µM; EC50 (Felid alphaherpesvirus 1): > 100 µM; EC50 (Feline coronavirus): > 100 µM; EC50 (Human alphaherpesvirus 3 [11]): > 100 µM; EC50 (Human alphaherpesvirus 3 [12]): > 100 µM; MCC [17]: > 100 µM
CC(C)(O)Cc1nc(N)[nH]c(=O)c1Br	> 100	> 100	> 100	> 100	> 100	> 100	> 100	> 100	> 100	> 100	45	> 100	> 100	> 100	> 100	> 100	> 100	> 100	100	> 100	EC50 (Human alphaherpesvirus 2): > 100 µM; EC50 (Felid alphaherpesvirus 1): > 100 µM; EC50 (Feline coronavirus): > 100 µM; EC50 (Human alphaherpesvirus 3 [11]): 79.5 µM; EC50 (Human alphaherpesvirus 3 [12]): 100 µM; MCC [17]: > 100 µM
Nc1ncnc2c1ncn2C[C@H](O)CO [(S)-DHPA]			> 250	> 250	> 250	> 250	> 250	> 250	> 250		> 250						> 250	> 250			
NC12CC3CC(CC(C3)C1)C2 [AMANTADINE]	> 200	0.8								140						> 200					
NC(=O)c1ncn([C@@H]2O[C@H](CO)[C@@H](O)[C@H]2O)n1 [RIBAVIRIN]	8.3	7.2	112	> 250	> 250	> 250		5	22	9.6						> 100	> 250	> 250			
O=c1[nH]c(=O)n([C@H]2C[C@H](O)[C@@H](CO)O2)cc1/C=C/Br [BRIVUDINE]												> 250	> 250	0.4						> 250	EC50 (Human alphaherpesvirus 3 [11]): 33 µM; EC50 (Human alphaherpesvirus 3 [12]): 0.02 µM
Nc1ccn(C[C@@H](CO)OCP(=O)(O)O)c(=O)n1 [CIDOFOVIR]													> 250		0.51				3.1	> 250	
